Data as given in PubChem BioAssay AID1665 (Sanford-Burnham Center for Chemical Genomics, 2009).
The campaign covered roughly 190,000 compounds. About 590 (0.31%) were called active.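 The calls were made as follows: active = nuclear translocation activity above 50% at 5 µM, with a well cell count of 50 or more; inconclusive = wells under 50 cells across six images, flagged as toxic; inactive = the rest.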 The full list was thinned out, with actives kept by preference.

Assay: modulators of beta-catenin nuclear translocation, primary screen, imaging, HeLa cells, immunofluorescence, high-content (AID 1665);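 as to nuclear translocation activity: per-cell ratio of nuclear to cytoplasmic median beta-catenin stain intensity; plate controls were DMSO negative control for no effect and GSK-3 inhibitor IX positive control for full effect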
Conditions: at 5 µM; cell count: measured here: cell count, cytotoxicity flag; nuclear translocation activity: stronger effect = higher value
Procedure, shortened: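 test system = HeLa cells, endogenous beta-catenin | dosing = single 5 µM dose plus 0.02–20 µM confirmation series | times = compound treatment 24 h, 37°C, 5% CO2 | technique = beta-catenin immunofluorescence imaging with DAPI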
For `O=C(O)c1ccccc1OCc1ccccc1Cl`, the cell count was 1320 cells and the nuclear translocation activity was -1.2% (inactive). With `Brc1ccc(-c2nn[nH]n2)cc1` the cell count was 1320 cells and the nuclear translocation activity was 0.9% (inactive). For `COc1ccc(N2C(=O)c3ccccc3NC2c2ccc(OC)c(CN3CCOCC3)c2)cc1` (stereo not given), the cell count was 1290 cells and the nuclear translocation activity was 0.6% (inactive). In the case of `COc1ccc(C(C(=O)NC(C)(C)C)N(C(=O)Cn2nnc3ccccc32)c2ccc(C(C)=O)cc2)cc1O` (stereo not given), the cell count is reported as 1370 cells and the nuclear translocation activity is reported as -1% (inactive). For `NC(=O)N/N=C\c1cccs1`, the cell count was 1280 cells and the nuclear translocation activity was 0.1% (inactive). For `Cn1nccc1NC(=O)Nc1ccc(OC(F)(F)F)cc1`, the cell count was 1280 cells and the nuclear translocation activity was 0.7% (inactive). For `CSc1ccc(NC(=O)/C=C/C(=O)O)cc1`, the cell count was 1010 cells and the nuclear translocation activity was 2.1% (inactive). In the case of `Cc1cc(=O)[nH]c(S)c1C#N`, the cell count is reported as 1290 cells and the nuclear translocation activity is reported as -0.9% (inactive). In the case of `COc1ccc(Cc2nnc(NC(=O)c3cc(OC)c(OC)c(OC)c3)s2)cc1OC`, the cell count is reported as 371 cells and the nuclear translocation activity is reported as 53.4% (active). With `Cc1cc(-c2n[nH]c(=S)n2/N=C/c2ccco2)n[nH]1` the cell count was 1280 cells and the nuclear translocation activity was -0.9% (inactive). For `COc1ccc(-c2cc(C(=O)NCc3ccco3)no2)cc1OC`, the cell count was 1220 cells and the nuclear translocation activity was -1.7% (inactive). With `O=C(NCCc1c[nH]c2ccc(Cl)cc12)c1ccc([N+](=O)[O-])cc1` the cell count was 1380 cells and the nuclear translocation activity was 1.3% (inactive). With `COc1ccc(CCNC(=O)C(=O)NCC2CCNCC2)cc1OC` the cell count was 1380 cells and the nuclear translocation activity was -1.5% (inactive). For `CCCC(=O)Nc1nc2ccc(NC(=O)c3c(F)c(F)c(OC)c(F)c3F)cc2s1`, the cell count was 260 cells and the nuclear translocation activity was 57.6% (active). In the case of `COC(=O)c1sc(SC)c(S(=O)(=O)C(C)C)c1N/N=C(\C#N)S(=O)(=O)c1ccccn1`, the cell count is reported as 1240 cells and the nuclear translocation activity is reported as -2.6% (inactive). For `O=C(NC1=NCCS1)c1ccc(Cl)s1`, the cell count was 998 cells and the nuclear translocation activity was 1.4% (inactive). With `Cc1ccccc1-c1nc(C#N)c(NCc2ccco2)o1` the cell count was 1080 cells and the nuclear translocation activity was -3.1% (inactive). For `CC(C)Cc1ccc(C(C)C(=N)N)cc1` (stereo not given), the cell count was 1310 cells and the nuclear translocation activity was 1.1% (inactive). With `Cc1ccc(C)c2[nH]c(=O)c(CN(Cc3cccnc3)C(=S)NCc3ccco3)cc12` the cell count was 1320 cells and the nuclear translocation activity was -1.9% (inactive). In the case of `CN(c1ccccc1)S(=O)(=O)c1ccc(Cl)c(C(=O)OCC(=O)NCc2ccco2)c1`, the cell count is reported as 1260 cells and the nuclear translocation activity is reported as -0.2% (inactive). For `Cc1ccc(N=C2NC(=O)/C(=C/C=C/c3ccco3)S2)cc1C`, the cell count was 321 cells and the nuclear translocation activity was 58.6% (active). With `CCOC(=O)c1cc(NC(=O)c2cccnc2)cc(C(=O)OCC)c1` the cell count was 1120 cells and the nuclear translocation activity was 0.3% (inactive). For `O=C(NNC(=S)Nc1ccc(F)cc1)[C@H]1C[C@@H]1c1ccccc1`, the cell count was 1360 cells and the nuclear translocation activity was -0.2% (inactive). In the case of `O=C(NC1CCCCC1)c1cc(C2CC2)on1`, the cell count is reported as 1290 cells and the nuclear translocation activity is reported as -0.2% (inactive). With `CN(C)/C=C(/C(=O)c1ccc(Cl)c(Cl)c1)c1nnnn1-c1ccccc1` the cell count was 1260 cells and the nuclear translocation activity was 0% (inactive).
